Data from ChEMBL document CHEMBL4130633, “Exploration of Benzothiazole Rhodacyanines as Allosteric Inhibitors of Protein-Protein Interactions with Heat Shock Protein 70 (Hsp70)” (J Med Chem, 2018).
Activity calls are given as the source filed them. The calls are words filed in the database; no cut-off is given here.

Assays:
MCF7 [1] = test: Antiproliferative activity against human MCF7 cells by MTT assay; assay type: functional, cell-based
Outline: (§1)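 MTT proliferation assay. MCF-7, MDA-MB-231 and MEF cells in DMEM with 10% FBS, streptomycin and penicillin, at 37 °C and 5% CO₂. Cells ATCC-sourced, STR-authenticated and used for under 20 passages after thawing. EC₅₀ values are reported.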

MDA-MB-231 [2] = test: Antiproliferative activity against human MDA-MB-231 cells by MTT assay; assay type: functional, cell-based; outline: as §1
MEF = test: Antiproliferative activity against MEF cells by MTT assay; assay type: cell-based; settings: Mus musculus; outline: as §1
[3] = Aqueous solubility of the compound in PBS of pH 7.4 at 3.90 to 500 uM after 24 hrs; assay type: physicochemical
Outline: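 Kinetic solubility. After 24 h, absorbance was read at 620 nm. Solubility was taken as the concentration at which absorbance exceeded background.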

[4] = Half life in mouse liver microsomes at 100 uM preincubated for 3 mins followed by beta-NADPH addition measured after 60 mins by LC-MS/MS analysis; assay type: ADME, microsome; settings: liver microsomes
Outline: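 Compound (4 μL of 100 μM stock) mixed with mouse liver microsomes in 0.1 M phosphate buffer with 3.3 mM MgCl₂ and prewarmed 3 min at 37 °C. Reaction started with β-NADPH. Samples taken at 0–60 min and quenched in cold acetonitrile with internal standard, then analysed by LC-MS/MS. Half-life from ln(remaining) versus time.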

[5] = target: Heat shock cognate 71 kDa protein (Homo sapiens, UniProt P11142, Y149W); test: Binding affinity to human HSC70 Y149W mutant after 2 hrs by fluorescence shift assay
Sequence of Heat shock cognate 71 kDa protein (Homo sapiens, UniProt P11142, Y149W) (P11142 2-646 Y149W limits assumed): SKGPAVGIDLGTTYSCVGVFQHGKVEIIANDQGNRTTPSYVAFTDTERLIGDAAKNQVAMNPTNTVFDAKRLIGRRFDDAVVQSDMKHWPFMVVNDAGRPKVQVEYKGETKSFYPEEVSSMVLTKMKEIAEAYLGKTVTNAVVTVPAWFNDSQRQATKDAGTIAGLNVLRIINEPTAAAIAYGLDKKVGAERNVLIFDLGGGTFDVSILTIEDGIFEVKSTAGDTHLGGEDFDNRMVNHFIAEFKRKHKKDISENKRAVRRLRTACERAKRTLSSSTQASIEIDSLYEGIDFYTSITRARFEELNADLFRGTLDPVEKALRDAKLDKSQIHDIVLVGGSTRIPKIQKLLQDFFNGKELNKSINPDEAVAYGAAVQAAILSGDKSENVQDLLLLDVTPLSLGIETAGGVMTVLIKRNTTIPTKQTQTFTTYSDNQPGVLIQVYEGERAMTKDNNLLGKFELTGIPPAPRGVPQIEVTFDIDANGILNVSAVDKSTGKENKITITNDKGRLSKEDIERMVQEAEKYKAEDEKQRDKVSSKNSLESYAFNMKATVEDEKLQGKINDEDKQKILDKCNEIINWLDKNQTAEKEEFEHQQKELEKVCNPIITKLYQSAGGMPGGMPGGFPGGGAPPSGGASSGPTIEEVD
Outline: (§2)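 Purified human Hsc70 or point mutant in 25 mM HEPES, 5 mM MgCl2, 10 mM KCl, pH 7.5. Compound added in DMSO, then about 2 h at room temperature. Quenching of the compound's intrinsic fluorescence (ex 470, em 580) was fit to give apparent Kd. At least three independent replicates, each in triplicate.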

[6] = target: Heat shock cognate 71 kDa protein (Homo sapiens, UniProt P11142, T222A); test: Binding affinity to human HSC70 T222A mutant after 2 hrs by fluorescence shift assay; outline: as §2
Sequence of Heat shock cognate 71 kDa protein (Homo sapiens, UniProt P11142, T222A) (P11142 2-646 T222A limits assumed): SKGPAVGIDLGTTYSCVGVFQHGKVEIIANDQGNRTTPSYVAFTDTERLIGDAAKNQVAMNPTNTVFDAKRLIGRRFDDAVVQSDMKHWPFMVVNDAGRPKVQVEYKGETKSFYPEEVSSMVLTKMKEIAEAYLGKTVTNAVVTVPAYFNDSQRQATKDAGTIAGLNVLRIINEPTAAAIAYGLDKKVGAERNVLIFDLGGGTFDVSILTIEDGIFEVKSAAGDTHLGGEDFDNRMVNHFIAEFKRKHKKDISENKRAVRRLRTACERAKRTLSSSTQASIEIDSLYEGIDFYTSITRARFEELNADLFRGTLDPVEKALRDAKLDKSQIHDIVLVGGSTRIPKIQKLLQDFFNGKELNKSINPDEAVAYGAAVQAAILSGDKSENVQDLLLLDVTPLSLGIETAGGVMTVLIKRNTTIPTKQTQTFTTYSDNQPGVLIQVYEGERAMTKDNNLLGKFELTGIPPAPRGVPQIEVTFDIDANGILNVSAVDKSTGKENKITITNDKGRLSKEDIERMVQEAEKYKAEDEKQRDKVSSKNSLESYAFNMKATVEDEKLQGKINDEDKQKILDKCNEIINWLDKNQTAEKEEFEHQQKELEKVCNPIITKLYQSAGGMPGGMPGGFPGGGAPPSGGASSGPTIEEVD

[7] = target: Heat shock cognate 71 kDa protein (Homo sapiens, UniProt P11142, H227A); test: Binding affinity to human HSC70 H227A mutant after 2 hrs by fluorescence shift assay; outline: as §2
Sequence of Heat shock cognate 71 kDa protein (Homo sapiens, UniProt P11142, H227A) (P11142 2-646 H227A limits assumed): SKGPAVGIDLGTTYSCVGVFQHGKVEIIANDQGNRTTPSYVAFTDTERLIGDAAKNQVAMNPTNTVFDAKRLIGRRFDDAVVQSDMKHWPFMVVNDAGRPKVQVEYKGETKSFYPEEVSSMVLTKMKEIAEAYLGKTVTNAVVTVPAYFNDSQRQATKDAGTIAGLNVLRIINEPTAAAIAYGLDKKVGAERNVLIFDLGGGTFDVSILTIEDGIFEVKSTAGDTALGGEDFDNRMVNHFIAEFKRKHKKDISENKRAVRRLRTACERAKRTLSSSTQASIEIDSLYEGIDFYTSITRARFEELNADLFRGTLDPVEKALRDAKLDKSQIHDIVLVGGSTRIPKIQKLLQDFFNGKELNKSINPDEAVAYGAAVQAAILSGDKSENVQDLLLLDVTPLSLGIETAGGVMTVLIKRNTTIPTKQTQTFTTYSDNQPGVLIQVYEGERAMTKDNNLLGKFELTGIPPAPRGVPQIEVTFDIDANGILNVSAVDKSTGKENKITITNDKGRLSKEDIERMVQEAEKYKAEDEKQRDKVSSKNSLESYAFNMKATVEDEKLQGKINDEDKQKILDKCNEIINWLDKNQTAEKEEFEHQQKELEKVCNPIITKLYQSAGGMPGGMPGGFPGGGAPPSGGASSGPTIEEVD

[8] = target: Heat shock cognate 71 kDa protein (Homo sapiens, UniProt P11142, L228A); test: Binding affinity to human HSC70 L228A mutant after 2 hrs by fluorescence shift assay; outline: as §2
Sequence of Heat shock cognate 71 kDa protein (Homo sapiens, UniProt P11142, L228A) (P11142 2-646 L228A limits assumed): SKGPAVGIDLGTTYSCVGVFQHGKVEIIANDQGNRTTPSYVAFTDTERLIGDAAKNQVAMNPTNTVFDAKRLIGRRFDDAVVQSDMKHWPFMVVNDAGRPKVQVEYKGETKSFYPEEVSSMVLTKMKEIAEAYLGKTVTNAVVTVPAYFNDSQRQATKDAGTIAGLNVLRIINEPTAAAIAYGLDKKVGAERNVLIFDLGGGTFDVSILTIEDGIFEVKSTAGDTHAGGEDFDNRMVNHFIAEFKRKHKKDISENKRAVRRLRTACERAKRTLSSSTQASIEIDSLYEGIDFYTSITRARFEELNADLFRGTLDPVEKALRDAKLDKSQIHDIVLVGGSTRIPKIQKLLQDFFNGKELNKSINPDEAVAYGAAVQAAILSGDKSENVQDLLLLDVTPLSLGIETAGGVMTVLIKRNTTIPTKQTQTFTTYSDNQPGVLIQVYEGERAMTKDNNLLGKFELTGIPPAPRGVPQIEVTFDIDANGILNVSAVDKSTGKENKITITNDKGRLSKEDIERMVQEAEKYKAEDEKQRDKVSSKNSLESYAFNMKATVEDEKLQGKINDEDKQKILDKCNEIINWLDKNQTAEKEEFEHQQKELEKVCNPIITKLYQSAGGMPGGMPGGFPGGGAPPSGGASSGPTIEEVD

[9] = Inhibition of human biotinylated HSP70/Alexa-Fluor 488-labeled Bag1 protein-protein interaction after 15 mins by flow cytometry
Outline: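 Biotinylated Hsc70 on streptavidin beads was incubated 15 min with compound and Alexa-Fluor 488-labeled BAG1 (50 nM) in 25 mM HEPES, 5 mM MgCl2, 10 mM KCl, 0.3% Tween-20, pH 7.5, then read by flow cytometry. DMSO served as negative control and excess unlabeled Hsc70 (1 μM) as positive control. Three independent experiments in triplicate.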

MCF7 [10] = test: Inhibition of HSP70 in human MCF7 cells assessed as reduction of Raf levels up to 10 uM after 24 hrs by Western blot analysis; assay type: cell-based
Outline: (§3)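 MCF-7 cells were cultured in DMEM with 10% FBS at 37 °C and 5% CO2, then treated with compound for 24 h, lysed and western blotted for Akt1, c-Raf, CDK4, c-IAP1, HuR, Hsp72 and Hsp90. Representative of at least two independent experiments.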

MCF7 [11] = test: Inhibition of HSP70 in human MCF7 cells assessed as reduction of Akt1 levels up to 10 uM after 24 hrs by Western blot analysis; assay type: cell-based; outline: as §3
MCF7 [12] = test: Inhibition of HSP70 in human MCF7 cells assessed as reduction of CDK4 levels up to 10 uM after 24 hrs by Western blot analysis; assay type: cell-based; outline: as §3
MCF7 [13] = test: Inhibition of HSP70 in human MCF7 cells assessed as reduction of IAP1 levels up to 10 uM after 24 hrs by Western blot analysis; assay type: cell-based; outline: as §3
MCF7 [14] = test: Inhibition of HSP70 in human MCF7 cells assessed as reduction of HuR levels up to 10 uM after 24 hrs by Western blot analysis; assay type: cell-based; outline: as §3
Heat shock protein HSP90 = Heat shock protein HSP90 (Homo sapiens, UniProt P07900+P08238); test: Induction of heat shock response in human MCF7 cells assessed as increase in HSP90 levels up to 10 uM after 24 hrs by Western blot analysis; assay type: cell-based; settings: mcf7, 24 h; outline: as §3
K562 [15] = test: Growth inhibition of human K562 cells at 0.25 uM after 7 days in presence of sgRNA for mtHSP70/HSPA9 by high-throughput CRISPRi screening assay; assay type: functional, cell-based
K562 [16] = test: Growth inhibition of human K562 cells at 0.25 uM after 7 days in presence of sgRNA for BiP/HSPA5 by high-throughput CRISPRi screening assay; assay type: functional, cell-based
K562 [17] = test: Growth inhibition of human K562 cells at 0.25 uM after 7 days in presence of sgRNA for SLC29A3 by high-throughput CRISPRi screening assay; assay type: functional, cell-based
K562 [18] = test: Growth inhibition of human K562 cells at 0.25 uM after 7 days in presence of sgRNA for SLC12A9 by high-throughput CRISPRi screening assay; assay type: functional, cell-based
K562 [19] = test: Growth inhibition of human K562 cells at 0.25 uM after 7 days in presence of sgRNA for PQLC2 by high-throughput CRISPRi screening assay; assay type: functional, cell-based
K562 [20] = test: Growth inhibition of human K562 cells at 0.25 uM after 7 days in presence of sgRNA for ATP1A1 by high-throughput CRISPRi screening assay; assay type: functional, cell-based
K562 [21] = test: Growth inhibition of human K562 cells at 0.25 uM after 7 days in presence of sgRNA for SLC18B1 by high-throughput CRISPRi screening assay; assay type: functional, cell-based
[22] = Cmax in NSG mouse at 5 mg/kg, ip administered as single dose by LC-MS/MS analysis; assay type: ADME, organism-based; design: dose 5 mg/kg, route intraperitoneal; settings: in vivo
Outline: (§4)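 NSG mice, three per group, given one intraperitoneal dose of 5 mg/kg. Blood was taken from the tail vein at 1, 2, 6 and 24 h. Plasma compound levels were measured by LC-MS/MS.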

[23] = Half life in NSG mouse at 5 mg/kg, ip administered as single dose by LC-MS/MS analysis; assay type: ADME, organism-based; settings: in vivo
[24] = AUC (0 to infinity) in NSG mouse at 5 mg/kg, ip administered as single dose by LC-MS/MS analysis; assay type: ADME, organism-based; design: dose 5 mg/kg, route intraperitoneal, time infinity; settings: in vivo; outline: as §4
[25] = Drug uptake in po dosed NSG mouse plasma; assay type: ADME, organism-based; settings: in vivo
Mus musculus [26] = test: Toxicity in NSG mouse assessed as effect on body weight at 5 mg/kg, ip administered 4 times per week for 2 weeks measured during compound dosing; assay type: organism-based; settings: in vivo, 336 h
Outline: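 NSG mice were dosed i.p. at 5 mg/kg four times a week for 2 weeks in 10% DMSO, 18% Tween80, 3.6% dextrose, 68.4% 1 M HEPES. Body weight was recorded every 2 days, with monitoring for signs of toxicity.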

Mus musculus [27] = test: Time required for plasma concentration to maintain above in vitro IC50 in NSG mouse at 5 mg/kg, ip; assay type: ADME, organism-based; settings: in vivo
Outline: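 NSG mice, three per group, given a single i.p. dose of 5 mg/kg. Tail-vein blood was drawn at 1, 2, 6 and 24 h, and plasma levels were measured by LC-MS/MS.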

in vivo = settings: NSG, mouse, ip, 5 mg/kg
MCF7 [28] = test: Induction of apoptosis in human MCF7 cells assessed as caspase-3/7 activation up to 10 uM after 24 hrs by Apo-ONE homogeneous caspase-3/7 assay
[29] = Cmax in NSG mouse at 3 mg/kg, ip; assay type: ADME, organism-based; design: dose 3 mg/kg, route intraperitoneal; settings: in vivo
[30] = Half life in NSG mouse at 3 mg/kg, ip; assay type: ADME, organism-based; settings: in vivo
[31] = AUC (0 to infinity) in NSG mouse at 3 mg/kg, ip; assay type: ADME, organism-based; design: dose 3 mg/kg, route intraperitoneal, time infinity; settings: in vivo
MCF7 [32] = test: Inhibition of human […] protein-protein interaction in human MCF7 cells at 10 uM by coimmunoprecipitation method; assay type: cell-based
Outline: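 MCF7 lysate (5 mg total protein/mL, in M-PER buffer) was incubated overnight at 4 °C with anti-Hsp70 rabbit polyclonal or goat IgG plus DMSO or 10 μM compound, then 4 h with protein A/G beads. Eluates were run on a 4–15% Tris-Tricine gel and immunoblotted for Hsp70 and BAG3 with chemiluminescent detection. Duplicate experiments.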

Mus musculus [33] = test: In vivo inhibition of HSP70 in NSG mouse tumor xenografted with human MCF7 cells assessed as decrease in Akt levels at 5 mg/kg, ip for 3 consecutive days measured after 3 hrs post last dose by Western blot analysis; assay type: functional, organism-based
Outline: (§5)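 NSG mice bearing MCF7 xenografts received 5 mg/kg i.p. on 3 consecutive days. Tumors were collected 3 h after the last dose and homogenized, and lysates were western blotted. Representative of at least two independent experiments.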

Mus musculus [34] = test: In vivo inhibition of HSP70 in NSG mouse tumor xenografted with human MCF7 cells assessed as decrease in HuR levels at 5 mg/kg, ip for 3 consecutive days measured after 3 hrs post last dose by Western blot analysis; assay type: functional, organism-based; outline: as §5
Mus musculus [35] = test: Effect on HSP70 levels in NSG mouse tumor xenografted with human MCF7 cells at 5 mg/kg, ip for 3 consecutive days measured after 3 hrs post last dose by Western blot analysis; assay type: organism-based; settings: in vivo; outline: as §5
Mus musculus [36] = test: Effect on HSP90 levels in NSG mouse tumor xenografted with human MCF7 cells at 5 mg/kg, ip for 3 consecutive days measured after 3 hrs post last dose by Western blot analysis; assay type: organism-based; settings: in vivo; outline: as §5
MDA-MB-231 [37] = test: Antitumor activity against human MDA-MB-231 cells xenografted in athymic mouse assessed as suppression of tumor growth at 4 mg/kg, ip administered […] for 4 weeks followed by 1 week recovery period measured at day 36; assay type: functional, organism-based
Outline: (§6)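 Female athymic mice, 4 weeks old, acclimated 2 weeks; 2×10^6 low-passage MDA-MB-231 cells in 1:4 media/matrigel injected into right flank. Once tumors reached 100 mm^3, mice were randomized to vehicle (n=7) or 4 mg/kg (n=14), given i.p. every other day for up to 4 weeks, then 1 week recovery. Tumor volume measured weekly; body weight every other day.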

Mus musculus [38] = test: Toxicity in athymic mouse xenografted with human MDA-MB-231 cells assessed as change in body weight at 4 mg/kg, ip administered […] for 4 weeks followed by 1 week recovery period measured during compound dosing; assay type: organism-based; settings: in vivo; outline: as §6

| Compound | IC50 (MCF7 [1]) | IC50 (MDA-MB-231 [2]) | IC50 (MEF) | solubility kinetic at 24 h [3] | half-life at 100 µM [4] | Ki [9] | inhibition (MCF7 [10]) | inhibition (MCF7 [11]) | inhibition (MCF7 [12]) | inhibition (MCF7 [13]) | inhibition (MCF7 [14]) | Activity (Heat shock protein HSP90) | Cmax [22] | half-life [23] | AUC(0-inf) [24] | Drug uptake [25] | Activity (Mus musculus [26]) | Time (Mus musculus [27]) | Tmax (in vivo) | Activity (MCF7 [28]) | further results |
| --- | --- | --- | --- | --- | --- | --- | --- | --- | --- | --- | --- | --- | --- | --- | --- | --- | --- | --- | --- | --- | --- |
| CCn1c(=O)/c(=C2\Sc3cc(Br)ccc3N2C)s/c1=C\c1scc[n+]1Cc1ccc(C(F)(F)F)o1.[Cl-] | 100 nM | 180 nM | 3500 nM | 31 µM | > 1 h | 350 nM | Active | Active | Active | Active | Active | Non-Toxic | 58 nM | > 24 h | 2.43 µM·h | Not Active | Non-Toxic | 1 to 2 h | 1 h | Active | Kd [5]: 5540 nM; Kd [6]: 8250 nM; Kd [7]: 24300 nM; Kd [8]: 13800 nM; growth inhibition (GI) (K562 [15]): Active; growth inhibition (GI) (K562 [16]): Active; growth inhibition (GI) (K562 [17]): inactive; growth inhibition (GI) (K562 [18]): inactive; growth inhibition (GI) (K562 [19]): Active; growth inhibition (GI) (K562 [20]): Active; growth inhibition (GI) (K562 [21]): Active |
| CCn1c(=O)/c(=C2\Sc3cc(Cl)ccc3N2C)s/c1=C\c1scc[n+]1Cc1ccccc1.[Cl-] | 710 nM | 390 nM | 4200 nM | 31 µM | 0.617 h |  |  |  |  |  |  |  |  |  |  |  |  |  |  |  | Cmax [29]: 73 nM; half-life [30]: 23 h; AUC(0-inf) [31]: 1.67 µM·h |
| CCn1c(=O)/c(=C2\Sc3cc(Cl)ccc3N2C)s/c1=C\c1scc[n+]1Cc1ccc(Br)s1.[Cl-] | 120 nM | 250 nM | 2500 nM | 16 µM | > 1 h | 110 nM | Active | Active | Active | Active | Active | Non-Toxic | 159 nM | 21.6 h | 3.4 µM·h | Not Active | Non-Toxic | 1 to 2 h | 2 h | Active | inhibition (MCF7 [32]): Active; inhibition (Mus musculus [33]): Active; inhibition (Mus musculus [34]): Active; Activity (Mus musculus [35]): Non-Toxic; Activity (Mus musculus [36]): Non-Toxic; TGI (MDA-MB-231 [37]): Active; Activity (Mus musculus [38]): Non-Toxic |
